Results collected from several papers.
Each line is one published result; the experiments were not run side by side.
Target: Serine/threonine-protein kinase 24 (STK24, Homo sapiens, UniProt Q9Y6E0)

Structure (SMILES) | read-out | technique | tested at | remaining binding [%]
N[C@@H]1CCN(c2nccc(-c3cnn4ncccc34)n2)C1 | binding | – | 1 µM | 100
O=C(c1ccc(Nc2ncc(Cl)c(-c3cc4ccccc4s3)n2)cc1)N1CCC(N2CCCC2)CC1 | binding | competition with immobilised ligand | 1 µM | 92
COc1cnc(Nc2cccc(S(N)(=O)=O)c2)nc1N1CCN(c2ccccc2)CC1 | binding | competition with immobilised ligand | 1 µM | 82
O=C(c1ccc(Nc2ncc(Cl)c(-c3ccc(Cl)s3)n2)cc1)N1CCC(N2CCCC2)CC1 | binding | competition with immobilised ligand | 1 µM | 44
O=C(NS(=O)(=O)c1ccc(NCC2CCOCC2)c([N+](=O)[O-])c1)c1ccc(N2CCN(Cc3ccc(C(F)(F)F)cc3-c3ccc(Cl)cc3)CC2)cc1Oc1cnc2[nH]ccc2c1 | cell-free assay | competition with immobilised ligand | 1 µM | 100
F[C@@H]1CCN(c2nccc(-c3cnn4ncccc34)n2)C1 | binding | – | 1 µM | 93
O=C(NCc1ncc(C(F)(F)F)cc1Cl)c1ccc2c(c1)C1(CCS(=O)(=O)CC1)[C@@H](C1CC1)N2S(=O)(=O)c1ccc(F)cc1 | cell-free assay | competition with immobilised ligand | 1 µM | 100
COc1ncc2cc3ccccc3nc2c1C#N | cell-free assay | competition with immobilised ligand | 5 µM | 97
C[C@@H]1CCN(c2nccc(-c3cnn4ncccc34)n2)C1 | binding | – | 1 µM | 63
Cc1nc(Cc2cccc(C(F)(F)F)c2)sc1-c1ccc(C(N)=O)nc1 | cell-free assay | competition with immobilised ligand | 1 µM | 100
Cc1cnn2ncc(-c3ccnc(N(C)C)n3)c2c1 | binding | – | 1 µM | 98
O=C(c1ccc(Nc2nccc(-c3cc4ccccc4s3)n2)cc1)N1CCC(N2CCCC2)CC1 | binding | competition with immobilised ligand | 1 µM | 83
CCCCN(CCCC)C(=O)CN1C[C@@H](c2cc(OC)c3c(c2)OCO3)[C@H](C(=O)O)[C@H]1CC(C)(C)CCC | cell-free assay | competition with immobilised ligand | 1 µM | 93.9
c1cncc(-c2cccc(Nc3nccc(NC4CCCCC4)n3)c2)c1 | binding | competition with immobilised ligand | 10 µM | 93
Cn1nc(C(=O)NCc2ccc(C(=O)O)cc2)cc1-c1ccc2[nH]ccc2c1 | cell-free assay | competition with immobilised ligand | 0.1 µM | 97
CN(C)c1nccc(-c2cnc3ncccn23)n1 | binding | – | 1 µM | 94
CS(=O)(=O)NCC[C@H](NC(=O)c1cncc2c1cnn2-c1ccc(F)cc1)c1ccnc(S(C)(=O)=O)c1 | cell-free assay | competition with immobilised ligand | 1 µM | 100
COc1ccnn2ncc(-c3ccnc(N(C)C)n3)c12 | binding | – | 1 µM | 100
O=C(NCC1CCOCC1)c1n[nH]cc1NC(=O)c1c(F)cccc1F | binding | competition with immobilised ligand | 1 µM | 89
